From ChEMBL document CHEMBL1121740, “2-l-Rhamnopyranosyl[1,2,4]triazolo[1,5-a]pyridine. 4' and 3' Oxidation products. Synthesis and structure-activity relationships” (J Med Chem, 1981)
≈ marks a conversion by molar mass, not a printed value. One block for each compound: values may come before it.

Tests used:
[1] = Percent inhibition at 50 ug/mL for focus formation on day +5, using MSV assay on C3H cells with optimal amount of helper virus; assay type: functional; settings: Mus musculus
Summary of the method: (§1)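 MSV focus assay on C3H cells. 8 × 10⁴ cells are seeded per 60-mm dish and pretreated 24 h later with 20 µg/mL DEAE-dextran. Cells are infected with diluted MSV alone or MSV plus MuLV helper, with adsorption for 30 min at 37 °C. Filtered aqueous compound, diluted in medium, is added right after infection. Foci are counted on days 5 and 10. MSV titer was 7×10⁶.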

[2] = Cytotoxicity at 250 ug/mL against MSV transformed (S+L-cells) cells; assay type: cell-based; settings: mouse
Summary of the method: (§2)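 Colony-forming (plating efficiency) assay. 200 C3H or S+L- 3T3 FL cells per well, grown in McCoy's 5a with 10% heat-inactivated FCS. Various product concentrations are added 24 h after seeding. Colonies are stained with May Grunwald Giemsa and counted on day +9. Percent colony formation is taken relative to untreated control cells, set as 100% plating efficiency.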

[3] = Percent inhibition at 100 ug/mL for focus formation on day +5, using MSV assay on C3H cells with optimal amount of helper virus; assay type: functional; settings: Mus musculus; summary of the method: as §1
[4] = Cytotoxicity at 100 ug/mL against normal mouse fibroblasts (C3H cells) cells; assay type: cell-based; summary of the method: as §2
[5] = Percent inhibition at 30 ug/mL for focus formation on day +5, using MSV assay on C3H cells with optimal amount of helper virus; assay type: functional; settings: Mus musculus; summary of the method: as §1
[6] = Percent inhibition at 30 ug/mL for focus formation on day +5, using MSV assay on C3H cells without the addition of helper virus; assay type: functional; settings: Mus musculus; summary of the method: as §1
[7] = Percent inhibition at 30 ug/mL for focus formation using MLV assay on S+L- cells; assay type: functional; settings: Mus musculus
[8] = Percent inhibition at 30 ug/mL for focus formation on day +10, using MSV assay on C3H cells without the addition of helper virus; assay type: functional; settings: Mus musculus; summary of the method: as §1
[9] = Cytotoxicity at 50 ug/mL against MSV transformed (S+L-cells) cells; assay type: cell-based; settings: mouse; summary of the method: as §2
[10] = Percent inhibition at 50 ug/mL for focus formation on day +10, using MSV assay on C3H cells without the addition of helper virus; assay type: functional; settings: Mus musculus; summary of the method: as §1
[11] = Percent inhibition at 50 ug/mL for focus formation using MLV assay on S+L- cells; assay type: functional; settings: Mus musculus
[12] = Percent inhibition at 100 ug/mL for focus formation on day +5, using MSV assay on C3H cells without the addition of helper virus; assay type: functional; settings: Mus musculus; summary of the method: as §1
[13] = Percent inhibition at 100 ug/mL for focus formation using MLV assay on S+L- cells; assay type: functional; settings: Mus musculus
[14] = Toxic effect on C3H cell colony formation; assay type: toxicity, cell-based; settings: mouse, C3H cells; read-out: TD50 (the source's name); summary of the method: as §2
[15] = Inhibitory action of Murine leukemia virus titer on S+L-cell in presence of the compound; assay type: functional; settings: Mus musculus; read-out: ID50 (the source's name)
[16] = Toxic effect on S+L- cell colony formation; assay type: toxicity; settings: mouse, S+L- cells; read-out: TD50 (the source's name)
Summary of the method: (§3)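 S+L- (MSV-transformed 3T3 FL) cells grown in McCoy's 5a with 10% heat-inactivated fetal calf serum and antibiotics. Plating efficiency assay: 200 cells seeded per 35-mm well; product added at various concentrations 24 h after seeding. Colonies stained with May Grunwald Giemsa and counted on day +9. Colony formation expressed relative to untreated controls taken as 100% plating efficiency.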

[17] = Percent inhibition at 100 ug/mL for focus formation on day +10, using MSV assay on C3H cells without the addition of helper virus; assay type: functional; settings: Mus musculus; summary of the method: as §1
[18] = Cytotoxicity at 100 ug/mL against MSV transformed (S+L-cells) cells; assay type: cell-based; settings: mouse; summary of the method: as §2
Murine leukemia virus = assay: Inhibitory dose against MSV titer in the absence of Murine leukemia virus on day +10; assay type: functional, Mus musculus; settings: read-out: ID50 (the source's name); summary of the method: as §1
[19] = Percent inhibition at 50 ug/mL for focus formation on day +5, using MSV assay on C3H cells without the addition of helper virus; assay type: functional; settings: Mus musculus; summary of the method: as §1
[20] = Cytotoxicity at 250 ug/mL against normal mouse fibroblasts (C3H cells) cells; assay type: cell-based; summary of the method: as §2
[21] = Cytotoxicity at 50 ug/mL against normal mouse fibroblasts (C3H cells) cells; assay type: cell-based; summary of the method: as §2
[22] = Percent inhibition at 200 ug/mL for focus formation using MLV assay on S+L- cells; assay type: functional; settings: Mus musculus
[23] = Percent inhibition at 200 ug/mL for focus formation on day +10, using MSV assay on C3H cells without the addition of helper virus; assay type: functional; settings: Mus musculus; summary of the method: as §1
[24] = Percent inhibition at 200 ug/mL for focus formation on day +5, using MSV assay on C3H cells without the addition of helper virus; assay type: functional; settings: Mus musculus; summary of the method: as §1
[25] = Percent inhibition at 200 ug/mL for focus formation on day +5, using MSV assay on C3H cells with optimal amount of helper virus; assay type: functional; settings: Mus musculus; summary of the method: as §1
[26] = Cytotoxic dose that inhibit multiplication of normal fibroblast cells (C3H cells); assay type: cell-based; settings: mouse, read-out: CD50 (the source's name)
Summary of the method: (§4)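 Growth assay on C3H mouse fibroblasts. 10⁴ cells are seeded per well, and different doses of product are added 24 h later. Cellular growth and morphology are examined on day +5.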

[27] = Percent inhibition at 20 ug/mL for focus formation on day +10, using MSV assay on C3H cells without the addition of helper virus; assay type: functional; settings: Mus musculus; summary of the method: as §1
[28] = Percent inhibition at 20 ug/mL for focus formation on day +5, using MSV assay on C3H cells with optimal amount of helper virus; assay type: functional; settings: Mus musculus; summary of the method: as §1
[29] = Toxic effect on S+L-cell colony formation; assay type: toxicity; settings: mouse, S+L- cells; read-out: TD50 (the source's name); summary of the method: as §3
[30] = Percent inhibition at 10 ug/mL for focus formation on day +5, using MSV assay on C3H cells without the addition of helper virus; assay type: functional; settings: Mus musculus; summary of the method: as §1
[31] = Percent inhibition at 3 ug/mL for focus formation on day +5, using MSV assay on C3H cells without the addition of helper virus; assay type: functional; settings: Mus musculus; summary of the method: as §1
[32] = Percent inhibition at 20 ug/mL for focus formation on day +5, using MSV assay on C3H cells without the addition of helper virus; assay type: functional; settings: Mus musculus; summary of the method: as §1
[33] = Percent inhibition at 5 ug/mL for focus formation on day +5, using MSV assay on C3H cells with optimal amount of helper virus; assay type: functional; settings: Mus musculus; summary of the method: as §1
[34] = Percent inhibition at 10 ug/mL for focus formation using MLV assay on S+L- cells; assay type: functional; settings: Mus musculus
[35] = Percent inhibition at 5 ug/mL for focus formation on day +5, using MSV assay on C3H cells without the addition of helper virus; assay type: functional; settings: Mus musculus; summary of the method: as §1
[36] = Percent inhibition at 10 ug/mL for focus formation on day +10, using MSV assay on C3H cells without the addition of helper virus; assay type: functional; settings: Mus musculus; summary of the method: as §1
[37] = Cytotoxic dose that inhibit multiplication of normal fibroblasts; settings: mouse, read-out: CD50 (the source's name); summary of the method: as §4
[38] = Percent inhibition at 3 ug/mL for focus formation using MLV assay on S+L- cells; assay type: functional; settings: Mus musculus
[39] = Cytotoxicity at 5 ug/mL against normal mouse fibroblasts (C3H cells) cells; assay type: cell-based; summary of the method: as §2
[40] = Percent inhibition at 5 ug/mL for focus formation using MLV assay on S+L- cells; assay type: functional; settings: Mus musculus
[41] = Cytotoxicity at 20 ug/mL against normal mouse fibroblasts (C3H cells) cells; assay type: cell-based; summary of the method: as §2
[42] = Percent inhibition at 5 ug/mL for focus formation on day +10, using MSV assay on C3H cells without the addition of helper virus; assay type: functional; settings: Mus musculus; summary of the method: as §1
[43] = Cytotoxicity at 10 ug/mL against MSV transformed (S+L-cells) cells; assay type: cell-based; settings: mouse; summary of the method: as §2
[44] = Cytotoxicity at 5 ug/mL against MSV transformed (S+L-cells) cells; assay type: cell-based; settings: mouse; summary of the method: as §2
[45] = Cytotoxicity at 20 ug/mL against MSV transformed (S+L-cells) cells; assay type: cell-based; settings: mouse; summary of the method: as §2
[46] = Percent inhibition at 3 ug/mL for focus formation on day +5, using MSV assay on C3H cells with optimal amount of helper virus; assay type: functional; settings: Mus musculus; summary of the method: as §1
[47] = Percent inhibition at 10 ug/mL for focus formation on day +5, using MSV assay on C3H cells with optimal amount of helper virus; assay type: functional; settings: Mus musculus; summary of the method: as §1
[48] = Cytotoxicity at 10 ug/mL against normal mouse fibroblasts (C3H cells) cells; assay type: cell-based; summary of the method: as §2
[49] = Percent inhibition at 3 ug/mL for focus formation on day +10, using MSV assay on C3H cells without the addition of helper virus; assay type: functional; settings: Mus musculus; summary of the method: as §1
[50] = Percent inhibition at 2.5 ug/mL for focus formation on day +5, using MSV assay on C3H cells with optimal amount of helper virus; assay type: functional; settings: Mus musculus; summary of the method: as §1

IC50 (Murine leukemia virus): 145 µg/mL (≈ 470 µM)
SMILES: CC1OC(c2nc3c([N+](=O)[O-])cccn3n2)C(O)C(O)C1=O (stereo unspecified)
inhibition at 50 µg/mL [1]: 46% | Colony formation [2]: 0% | inhibition at 100 µg/mL [3]: 78% | Colony formation [4]: 76% | inhibition at 30 µg/mL [5]: 31% | inhibition at 30 µg/mL [6]: 35% | inhibition at 30 µg/mL [7]: 35% | inhibition at 30 µg/mL [8]: 0% | Colony formation [9]: 81% | inhibition at 50 µg/mL [10]: 14% | inhibition at 50 µg/mL [11]: 55% | inhibition at 100 µg/mL [12]: 67% | inhibition at 100 µg/mL [13]: 80% | CC50 [14]: 150 µg/mL (≈ 487 µM) | IC50 [15]: 43 µg/mL | CC50 [16]: 73 µg/mL (≈ 237 µM) | inhibition at 100 µg/mL [17]: 42% | Colony formation [18]: 25% | inhibition at 50 µg/mL [19]: 54% | Colony formation [20]: 21% | Colony formation [21]: 109%

SMILES: CC1OC(c2nc3c(N)cccn3n2)C(O)C(O)C1O (stereo unspecified)
Colony formation [2]: 94% | inhibition at 200 µg/mL [22]: 50% | Colony formation [4]: 115% | inhibition at 200 µg/mL [23]: 0% | inhibition at 200 µg/mL [24]: 0% | inhibition at 200 µg/mL [25]: 11% | IC50 [15]: 200 µg/mL | Colony formation [18]: 83% | Colony formation [20]: 108%

SMILES: C[C@@H]1O[C@@H](c2nc3c([N+](=O)[O-])cccn3n2)[C@H](O)[C@H](O)[C@H]1O
CC50 [26]: 500 µg/mL (≈ 1610 µM)

IC50 (Murine leukemia virus): 9 µg/mL (≈ 30.8 µM)
SMILES: CC1OC(c2nc3c([N+](=O)[O-])cccn3n2)=CC(O)C1O (stereo unspecified)
inhibition at 20 µg/mL [27]: 70% | inhibition at 20 µg/mL [28]: 76% | CC50 [29]: 5 µg/mL (≈ 17.1 µM) | inhibition at 10 µg/mL [30]: 64% | inhibition at 3 µg/mL [31]: 15% | inhibition at 20 µg/mL [32]: 91% | inhibition at 5 µg/mL [33]: 26% | inhibition at 10 µg/mL [34]: 82.5% | inhibition at 5 µg/mL [35]: 44% | inhibition at 10 µg/mL [36]: 58% | CC50 [37]: 62.5 µg/mL (≈ 214 µM) | inhibition at 3 µg/mL [38]: 30% | Colony formation [39]: 71.5% | inhibition at 5 µg/mL [40]: 50% | Colony formation [41]: 2% | inhibition at 5 µg/mL [42]: 30% | Colony formation [43]: 18% | Colony formation [44]: 49% | Colony formation [45]: 0% | inhibition at 3 µg/mL [46]: 39% | inhibition at 10 µg/mL [47]: 50% | Colony formation [48]: 27% | inhibition at 3 µg/mL [49]: 0%

SMILES: O=[N+]([O-])c1cccn2nc([C@@H]3O[C@H](CO)[C@@H](O)[C@H]3O)nc12
inhibition at 5 µg/mL [33]: 62% | inhibition at 2.5 µg/mL [50]: 47% | Colony formation [43]: 46% | Colony formation [44]: 79.6%

SMILES: C[C@@H]1O[C@@H](c2nc3c([N+](=O)[O-])cccn3n2)[C@H](O)[C@H](O)[C@@H]1O
CC50 [26]: 400 µg/mL (≈ 1290 µM)
